Measured values published in ChEMBL document CHEMBL1221334, “A class of novel carboline intercalators: Their synthesis, in vitro anti-proliferation, in vivo anti-tumor action, and 3D QSAR analysis” (Bioorg Med Chem, 2010).
The source made the active and inactive calls. The calls are words filed in the database; no cut-off is given here.

Tests used:
B16 = assay: Cytotoxicity against mouse B16 cells […] by MTT assay; assay type: functional, cell-based
HeLa = assay: Cytotoxicity against human HeLa cells […] by MTT assay; assay type: functional, cell-based
Outline: (§1)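 Cells (1 × 10⁴/ml) in RPMI-1640 were cultured 24 h at 37 °C in 5% CO₂. Medium was then renewed with compound (final 0.1–200 µM) and cells grown a further 48 h. MTT was added for 4 h, residues dissolved in DMSO and absorbance read. I% = (C − T)/C. IC50 is given as mean ± SD, n = 6.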

HepG2 = assay: Cytotoxicity against human HepG2 cells […] by MTT assay; assay type: functional, cell-based; outline: as §1
Bel-7402 = assay: Cytotoxicity against human Bel7402 cells […] by MTT assay; assay type: functional, cell-based; outline: as §1
K562 = assay: Cytotoxicity against human K562 cells […] by MTT assay; assay type: functional, cell-based; outline: as §1
CCRF S-180 [1] = assay: Antitumor activity against mouse S180 cells transplanted in ICR mouse assessed as inhibition of tumor weight at 8.9 umol/kg, ip; assay type: functional; settings: CCRF S-180, ip
Outline: (§2)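 S180 ascites cells, serially passaged weekly in mice, were implanted subcutaneously (1 × 10⁷ viable cells in NS) in the right axilla of male ICR mice aged 10–12 weeks. After 24 h, mice were randomized (10/group) and dosed ip daily with 8.9 µmol/kg in 0.2 ml NS for 7 days. Tumours were weighed 24 h after the last dose. Inhibition = [1 − Tw/Cw] × 100.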

CCRF S-180 [2] = assay: Antitumor activity against mouse S180 cells transplanted in ICR mouse assessed as inhibition of tumor weight at 0.89 umol/kg, ip; assay type: functional; settings: CCRF S-180, ip
CCRF S-180 [3] = assay: Antitumor activity against mouse S180 cells transplanted in ICR mouse assessed as inhibition of tumor weight at 89 umol/kg, ip; assay type: functional; settings: CCRF S-180, ip
CCRF S-180 [4] = assay: Antitumor activity against mouse S180 cells transplanted in ICR mouse assessed as inhibition of tumor weight; assay type: functional, cell-based; outline: as §2
Calf thymus DNA [5] = assay: Binding affinity to calf thymus DNA assessed as decrease in fluorescence intensity at 8 to 72 uM by fluorescence spectroscopy; assay type: nucleic-acid assay; settings: Bos taurus
Calf thymus DNA [6] = assay: Binding affinity to calf thymus DNA assessed as induction of hypochromatic effect by spectrophotometry; assay type: nucleic-acid assay; settings: Bos taurus
Outline: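 UV absorption spectra (220–400 nm) were recorded in PBS for CT DNA (final 240 µM), alone and with test compound at final concentrations of 27, 54, 81 and 108 µM. Hypochromicity and wavelength shift were assessed.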

Calf thymus DNA [7] = assay: Binding affinity to calf thymus DNA assessed as change in melting temperature; assay type: nucleic-acid assay; settings: Bos taurus
Outline: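 Thermal denaturation used CT DNA (100 µM) with test compound (18 µM) in PBS, pH 7.4, at a compound/DNA ratio of 0.18. Temperature was raised at 1 °C/min while absorbance at 260 nm was monitored.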

Calf thymus DNA [8] = assay: Binding affinity to calf thymus DNA assessed as increase in viscosity; assay type: nucleic-acid assay; settings: Bos taurus
Outline: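 An Ostwald viscometer was held at 28 °C in phosphate buffer, with compound/DNA ratios of 0–0.36. Flow times were taken after 5 min of thermal equilibration. η = (t − t₀)/t₀, and data were plotted as (η/η₀)^1/3 versus binding ratio.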

SMILES: O=C(OCc1ccccc1)c1cc2c([nH]c3ccccc32)c(CCN[C@@H](Cc2ccccc2)C(=O)OCc2ccccc2)n1
- IC50 (B16): 28.1 µM
- IC50 (HeLa): > 100 µM
- IC50 (HepG2): > 100 µM
- IC50 (Bel-7402): > 100 µM
- IC50 (K562): > 100 µM
- inhibition in vivo at 8.9 µmol/kg (CCRF S-180 [1]): 6.6%

SMILES: O=C(C[C@H](NCCc1nc(C(=O)OCc2ccccc2)cc2c1[nH]c1ccccc12)C(=O)OCc1ccccc1)OCc1ccccc1
- IC50 (B16): 11.1 µM
- IC50 (HeLa): > 100 µM
- inhibition in vivo at 0.89 µmol/kg (CCRF S-180 [2]): 40.6%
- IC50 (HepG2): > 100 µM
- inhibition in vivo at 89 µmol/kg (CCRF S-180 [3]): 73.5%
- IC50 (Bel-7402): 60.3 µM
- IC50 (K562): > 100 µM
- Activity (CCRF S-180 [4]): Dose-dependent effect
- inhibition in vivo at 8.9 µmol/kg (CCRF S-180 [1]): 56.1%

SMILES: C[C@H](NCCc1nc(C(=O)OCc2ccccc2)cc2c1[nH]c1ccccc12)C(=O)OCc1ccccc1
- IC50 (B16): 20.5 µM
- IC50 (HeLa): 76.4 µM
- IC50 (HepG2): > 100 µM
- IC50 (Bel-7402): 100 µM
- IC50 (K562): 48.2 µM
- inhibition in vivo at 8.9 µmol/kg (CCRF S-180 [1]): 22%

SMILES: O=C(CC[C@H](NCCc1nc(C(=O)OCc2ccccc2)cc2c1[nH]c1ccccc12)C(=O)OCc1ccccc1)OCc1ccccc1
- IC50 (B16): 66.4 µM
- IC50 (HeLa): 54.9 µM
- IC50 (HepG2): 63.1 µM
- IC50 (Bel-7402): > 100 µM
- IC50 (K562): 18.5 µM
- inhibition in vivo at 8.9 µmol/kg (CCRF S-180 [1]): 29.4%

SMILES: C[C@@H](O)[C@H](NCCc1nc(C(=O)OCc2ccccc2)cc2c1[nH]c1ccccc12)C(=O)OCc1ccccc1
- IC50 (B16): 38.4 µM
- IC50 (HeLa): 15.2 µM
- IC50 (HepG2): 26 µM
- IC50 (Bel-7402): > 100 µM
- IC50 (K562): 38.3 µM
- inhibition in vivo at 8.9 µmol/kg (CCRF S-180 [1]): 34.8%

SMILES: CC[C@H](C)[C@H](NCCc1nc(C(=O)OCc2ccccc2)cc2c1[nH]c1ccccc12)C(=O)OCc1ccccc1
- IC50 (B16): 19.2 µM
- IC50 (HeLa): > 100 µM
- IC50 (HepG2): > 100 µM
- IC50 (Bel-7402): > 100 µM
- IC50 (K562): > 100 µM
- inhibition in vivo at 8.9 µmol/kg (CCRF S-180 [1]): 33.9%

SMILES: NC(=O)CC[C@H](NCCc1nc(C(=O)OCc2ccccc2)cc2c1[nH]c1ccccc12)C(=O)OCc1ccccc1
- IC50 (B16): 42.5 µM
- IC50 (HeLa): 71 µM
- IC50 (HepG2): 35.9 µM
- IC50 (Bel-7402): 81.3 µM
- IC50 (K562): > 100 µM
- inhibition in vivo at 8.9 µmol/kg (CCRF S-180 [1]): -5.3%

SMILES: CC(C)C[C@H](NCCc1nc(C(=O)OCc2ccccc2)cc2c1[nH]c1ccccc12)C(=O)OCc1ccccc1
- IC50 (B16): 50.2 µM
- Activity (Calf thymus DNA [5]): Active
- IC50 (HeLa): 22.5 µM
- IC50 (HepG2): 25.2 µM
- IC50 (Bel-7402): 43.5 µM
- IC50 (K562): 21.5 µM
- Activity (Calf thymus DNA [6]): 53%
- Tm (Calf thymus DNA [7]): 13.8 °C
- Activity (Calf thymus DNA [8]): Dose-dependent effect
- inhibition in vivo at 8.9 µmol/kg (CCRF S-180 [1]): 50.9%

SMILES: O=C(CNCCc1nc(C(=O)OCc2ccccc2)cc2c1[nH]c1ccccc12)OCc1ccccc1
- IC50 (B16): 75.4 µM
- IC50 (HeLa): 26.8 µM
- IC50 (HepG2): 50 µM
- IC50 (Bel-7402): 53.2 µM
- IC50 (K562): 47.1 µM
- inhibition in vivo at 8.9 µmol/kg (CCRF S-180 [1]): 3.5%

SMILES: O=C(OCc1ccccc1)c1cc2c([nH]c3ccccc32)c(CCN[C@@H](Cc2c[nH]c3ccccc23)C(=O)OCc2ccccc2)n1
- IC50 (B16): 20.7 µM
- IC50 (HeLa): 59.5 µM
- IC50 (HepG2): 60 µM
- IC50 (Bel-7402): 39 µM
- IC50 (K562): 14.9 µM
- inhibition in vivo at 8.9 µmol/kg (CCRF S-180 [1]): 22.2%

SMILES: O=C(OCc1ccccc1)c1cc2c([nH]c3ccccc32)c(CCN[C@@H](Cc2ccc(O)cc2)C(=O)OCc2ccccc2)n1
- IC50 (B16): 24.5 µM
- IC50 (HeLa): 16.7 µM
- IC50 (HepG2): > 100 µM
- IC50 (Bel-7402): 23.7 µM
- IC50 (K562): 18.9 µM
- inhibition in vivo at 8.9 µmol/kg (CCRF S-180 [1]): 31.7%

SMILES: CC(C)[C@H](NCCc1nc(C(=O)OCc2ccccc2)cc2c1[nH]c1ccccc12)C(=O)OCc1ccccc1
- IC50 (B16): 28.8 µM
- IC50 (HeLa): 25.5 µM
- IC50 (HepG2): 29.2 µM
- IC50 (Bel-7402): 20.3 µM
- IC50 (K562): 20.9 µM
- inhibition in vivo at 8.9 µmol/kg (CCRF S-180 [1]): 34%

SMILES: O=C(OCc1ccccc1)c1cc2c([nH]c3ccccc32)c(CCN[C@@H](Cc2c[nH]cn2)C(=O)OCc2ccccc2)n1
- IC50 (B16): 60 µM
- IC50 (HeLa): 63.6 µM
- inhibition in vivo at 0.89 µmol/kg (CCRF S-180 [2]): 6.3%
- IC50 (HepG2): > 100 µM
- inhibition in vivo at 89 µmol/kg (CCRF S-180 [3]): 60.7%
- IC50 (Bel-7402): 36.9 µM
- IC50 (K562): 14.4 µM
- Activity (CCRF S-180 [4]): Dose-dependent effect
- inhibition in vivo at 8.9 µmol/kg (CCRF S-180 [1]): 35.4%

SMILES: O=C(OCc1ccccc1)c1cc2c([nH]c3ccccc32)c(CCN[C@@H](CO)C(=O)OCc2ccccc2)n1
- IC50 (B16): 60.3 µM
- IC50 (HeLa): 20.3 µM
- IC50 (HepG2): 19.9 µM
- IC50 (Bel-7402): 54.6 µM
- IC50 (K562): 19.7 µM
- inhibition in vivo at 8.9 µmol/kg (CCRF S-180 [1]): 36.7%

SMILES: NC(=O)C[C@H](NCCc1nc(C(=O)OCc2ccccc2)cc2c1[nH]c1ccccc12)C(=O)OCc1ccccc1
- IC50 (B16): 17.1 µM
- IC50 (HeLa): 97.2 µM
- IC50 (HepG2): > 100 µM
- IC50 (Bel-7402): > 100 µM
- IC50 (K562): 63.6 µM
- inhibition in vivo at 8.9 µmol/kg (CCRF S-180 [1]): 14%

SMILES: CSCC[C@H](NCCc1nc(C(=O)OCc2ccccc2)cc2c1[nH]c1ccccc12)C(=O)OCc1ccccc1
- IC50 (B16): 61.1 µM
- IC50 (HeLa): 28.8 µM
- IC50 (HepG2): 18.7 µM
- IC50 (Bel-7402): 25.8 µM
- IC50 (K562): 13.5 µM
- inhibition in vivo at 8.9 µmol/kg (CCRF S-180 [1]): 15.3%

SMILES: O=C(OCc1ccccc1)c1cc2c([nH]c3ccccc32)c(CCN2CCC[C@H]2C(=O)OCc2ccccc2)n1
- IC50 (B16): 71.8 µM
- IC50 (HeLa): 25.8 µM
- IC50 (HepG2): 17.1 µM
- IC50 (Bel-7402): 52.8 µM
- IC50 (K562): 20.1 µM
- inhibition in vivo at 8.9 µmol/kg (CCRF S-180 [1]): 7.1%

SMILES: O=C(NCCCC[C@H](NCCc1nc(C(=O)OCc2ccccc2)cc2c1[nH]c1ccccc12)C(=O)OCc1ccccc1)OCc1ccccc1
- IC50 (B16): 49.4 µM
- IC50 (HeLa): 33.9 µM
- IC50 (HepG2): 36.3 µM
- IC50 (Bel-7402): 14.9 µM
- IC50 (K562): 15.4 µM
- inhibition in vivo at 8.9 µmol/kg (CCRF S-180 [1]): 28.9%

SMILES: Nc1ccn([C@@H]2O[C@H](CO)[C@@H](O)[C@@H]2O)c(=O)n1 [CYTARABINE]
- inhibition in vivo at 0.89 µmol/kg (CCRF S-180 [2]): 6.8%
- IC50 (HepG2): 0.2 µM
- inhibition in vivo at 89 µmol/kg (CCRF S-180 [3]): 54.8%
- IC50 (Bel-7402): 34.2 µM
- IC50 (K562): 33.5 µM
- inhibition in vivo at 8.9 µmol/kg (CCRF S-180 [1]): 24.3%
